Bioassay records from PubChem.
An excerpt weighted towards active compounds, which were near 2.1% of everything screened.
dFosB activator – activators of mouse delta FosB homodimer; activation, % at 25 µM; AID 493131; purified delta FosB, TAMRA-CDK5 oligo fluorescence polarization; percent of positive-control signal above neutral wells; P13346; actives 0.99% (n = 340,000);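 active = mean activation above about 17%, with every replicate also reaching it, limit read from the data, passing the limit was not always enough; inconclusive = only one of the two conditions met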
SR-BI uptake up – SR-BI HDL lipid transfer activation. CHO ldlA[mSR-BI] cells, DiI-HDL uptake fluorescence, 3 h; 100 = double the neutral-control signal. actives 0.096% (n = 320,000). AID 504775. activation, % at 12.5 µM;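 active = mean replicate activation of at least 60% and every replicate at or above 60%; inconclusive = mean or all-replicate condition met, but not both; inactive = mean below 60% and not all replicates reaching 60%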
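System: LDL receptor-deficient CHO ldlA cells overexpressing murine SR-BI | Timing: 3 h uptake period with compound, 37 °C | Medium: HEPES-buffered (25 mM, pH 7.4) F12 plus 0.5% BSA | Dosing: Single-point compound dose | Signal: Bottom-read fluorescence, 550/595 nm | Read-out: Retained DiI signal reflecting DiI-HDL uptake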
SR-BI HDL uptake – inhibitors of mouse SR-BI mediated HDL lipid uptake; AID 488896; ldlA[mSR-BI] CHO cells, DiI-HDL uptake fluorescence, 3 h; actives 0.96% (n = 320,000); inhibition, % at 12.5 µM;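 active = mean replicate inhibition of at least 70% and a set share of replicates each scoring 70 or more; inconclusive = meets just one of the two criteria; inactive = fails both criteria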
PKA-R1A activ – activates the PKA-R1A holoenzyme complex; P00514+P68181; actives 0.083% (n = 340,000); PKA-R1A dissociation, Cy5-IP20 fluorescence polarization; scaled: DMSO 0%, 113 µM cGMP 100%; activation, % at 11.4 µM; AID 504707;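 active = percent activation above the mean of all tested compounds plus 3 SD, cut at about 19% in these data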;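 also: higher means more PKAc released from R1A so a rise in polarization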
CDK5 p35 inh – inhibitors of human CDK5/p35 kinase; inhibition, % at 10 µM; actives 0.01% (n = 330,000); AID 488839; Recombinant CDK5/p35, ADP-Glo luminescence, 60 min;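 active = highest replicate inhibition of at least 50% and at least 75% of replicates reaching 50%; inconclusive = only one of the two criteria met; inactive = both criteria failed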
PKA-R2B activ – activates the human PKA-R2B holoenzyme complex | AID 504700 | actives 0.079% (n = 340,000) | PKA-R2B holoenzyme dissociation, Cy5-IP20 fluorescence polarization; R2B truncated from residue 108, S112A mutant; 0% DMSO only, 100% 113 µM cGMP | activation, % at 11.4 µM;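 active = activation above a cutoff set at the mean over all compounds plus 3 SD, cut at about 18% in these data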;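 also: higher means more holoenzyme dissociation and a rise in polarization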
Target sequence (P31323 whole entry, looked up, other chains not shown, the tested form may be a part): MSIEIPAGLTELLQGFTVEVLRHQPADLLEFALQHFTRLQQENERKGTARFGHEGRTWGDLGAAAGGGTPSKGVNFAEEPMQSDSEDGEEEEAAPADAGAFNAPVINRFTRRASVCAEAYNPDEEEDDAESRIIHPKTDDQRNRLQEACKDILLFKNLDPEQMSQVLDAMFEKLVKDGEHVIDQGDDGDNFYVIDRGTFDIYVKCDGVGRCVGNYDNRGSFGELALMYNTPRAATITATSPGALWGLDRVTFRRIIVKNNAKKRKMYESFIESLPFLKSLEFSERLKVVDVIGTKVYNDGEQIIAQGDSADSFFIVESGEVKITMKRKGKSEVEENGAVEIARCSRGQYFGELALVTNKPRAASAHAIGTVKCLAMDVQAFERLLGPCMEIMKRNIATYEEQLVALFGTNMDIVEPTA
A number is an active result; n = inactive; u = inconclusive; x = no result shown.

SMILES	dFosB activator	SR-BI uptake up	SR-BI HDL uptake	PKA-R1A activ	CDK5 p35 inh	PKA-R2B activ
O=C(c1cc2nc(-c3ccc(F)cc3)cc(C(F)(F)F)n2n1)N1CCCCC1c1cccnc1 (stereo not drawn)	n	n	82	n	n	n
COc1ccc(NC(=O)c2cc(-c3ccc(OC)c(OC)c3)nc3ccccc23)c(OC)c1	n	n	95	n	n	n
COCCCn1c(SCC(=O)Nc2ccc(NC(=O)c3ccco3)c(OC)c2)nc2ccccc2c1=O	n	n	74	n	n	n
O=C(Nc1cc(C(F)(F)F)ccc1N1CCCCC1)C1=COCCO1	x	x	x	n	x	n
Cc1noc(C)c1COc1ccc(C(=O)NNC(=O)c2ccccc2O)cc1	n	n	95	n	n	n
COC(=O)c1ccc(Nc2nc3ccc(C)cc3n3cnnc23)cc1	n	n	n	n	n	n
CC1=CC(=C(C#N)C#N)C=C(C)N1CCN1CCNCC1	19	n	n	n	n	n
COc1ccc(CCNC(=O)c2cccc(NC(=O)CC3SC(N4CCCCC4)=NC3=O)c2)cc1OC (stereo not drawn)	n	n	78	n	n	n
Cc1ccc(C)c(Nc2c([N+](=O)[O-])cc(C(=O)N3CC(=O)Nc4ccccc43)cc2[N+](=O)[O-])c1	n	n	u	n	n	n
Cc1cc(C)cc(NC(=O)Nc2ccc(-n3ccc(C(F)(F)F)n3)cc2)c1	n	n	n	n	n	n
COc1ccccc1NC(=O)c1sc2nc(N3CCOCC3)c3c(c2c1N)CCCC3	n	x	84	n	n	n
CN(CC(=O)Nc1ccc(Cl)c(C(F)(F)F)c1)C(=O)/C=C/c1ccco1	n	n	n	n	n	n
Cc1ccc(CS(=O)(=O)CCC(=O)NCc2ccccc2Cl)cc1	n	n	n	n	n	n
CCOc1cc(/C=C/C(=O)OCC(=O)NC2CCS(=O)(=O)C2)ccc1OCc1ccccc1 (stereo not drawn)	n	n	73	n	n	n
COc1ccc(OC)c(CC(=O)N2CCc3cc(OC)c(OC)cc3C2)c1	n	n	n	n	n	n
O=C1c2c(O)cccc2Cc2cccc(O)c21	26	n	n	n	n	n
O=C(COC(=O)c1sc2ccccc2c1Cl)NC1CCCCC1	n	n	n	n	n	n
Cc1cccc(Nc2c([N+](=O)[O-])cc(C(=O)N3CC(=O)Nc4ccccc43)cc2[N+](=O)[O-])c1	n	n	82	n	n	n
COc1cc(C(=O)N2CCCc3ccccc32)cc(OC)c1OC	n	n	n	n	n	n
COc1cccc(/C=N/NC(=O)c2cc3c(OC)ccc(OC)c3[nH]2)c1O	n	n	144	n	n	n
Cc1cc(NC(=O)c2ccc3nc(-c4ccccc4)c(-c4ccccc4)nc3c2)no1	n	n	80	n	n	n
CCOC(=O)/C(=N\Nc1ccc(Br)cc1)N1CC(C)OC(C)C1 (stereo not drawn)	n	n	n	n	n	n
COC(=O)c1ccc2c(c1)C(C)(C)C(/C=C/c1ccccc1O)=[N+]2C	111	n	76	n	n	n
CCOC(=O)c1c(C)[nH]c(C(=O)OCc2csc(CC(=O)Nc3ccccc3C)n2)c1C	n	n	81.0	n	n	n
CC(C)C(=O)N1CCN(c2ccccc2NC(=S)NC(=O)c2ccco2)CC1	n	n	81	n	n	n
SMILES	dFosB activator	SR-BI uptake up	SR-BI HDL uptake	PKA-R1A activ	CDK5 p35 inh	PKA-R2B activ
Cc1ccc(OCC(=O)N/N=C\c2cccn2C)c([N+](=O)[O-])c1	n	n	n	n	n	n
COc1ccccc1NC(=O)Nc1nc(CC(=O)Nc2ccc(N(C)C)cc2)cs1	n	n	91	n	n	n
Cc1n[nH]c(C)c1Sc1ccccc1N=Cc1cc(Cl)cc([N+](=O)[O-])c1O	51	n	n	n	n	n
COc1ccc(NC(=O)Nc2cccc3c2O[C@H](CN(C)C(=O)Nc2ccc4c(c2)OCO4)[C@@H](C)CN([C@H](C)CO)C3=O)cc1	n	n	n	n	n	n
Cc1oc2nc(SCC(=O)NC3CCCCC3)nc(N)c2c1C	n	389	n	n	n	n
O=C(Cc1ccc(Cl)c(Cl)c1)Nc1ccc(S(=O)(=O)Nc2ncccn2)cc1	n	n	n	n	n	n
COc1ccc(-n2nc(C(=O)NCC(=O)Nc3cc(OC)c(OC)c(OC)c3)c3ccccc3c2=O)cc1Cl	21.4	x	x	n	n	n
Oc1ccc(Nc2nc(N3CCCC3)c3ccccc3n2)cc1	80	n	n	n	n	n
Cc1sc2ncn(-c3ccccc3)c(=O)c2c1C	n	n	n	n	n	n
O=C(N1CCN(S(=O)(=O)c2ccc(Cl)cc2)CC1)n1ccnc1	n	65	n	n	n	n
CCC(=O)c1ccc(OC(=O)C2CCN(C3=NS(=O)(=O)c4ccccc43)CC2)cc1	n	n	n	n	n	n
CCOc1ccccc1C(=O)Nc1cc(OC)ccc1OC	n	n	78.8	n	n	n
CCN(CC)C(=O)c1sc(NC(=O)c2c(OC)cccc2OC)c(C#N)c1C	n	n	94	n	n	n
C[C@]12c3[nH]c4ccccc4c3CCN1C(=O)C(CC(=O)NCCCn1ccnc1)C[C@@H]2C(=O)N1CCCCC1 (stereo partly drawn)	n	n	n	n	n	n
CN(C)c1nc(SCCOC(=O)c2ccccc2)nc(N(C)C)n1	n	n	n	n	n	n
COc1ccc(/C=C2\SC(=O)N(CC(=O)NCCC(C)C)C2=O)cc1OC	n	n	n	n	n	n
O=C(N/N=C/c1cc(Br)cc(Br)c1O)c1cccc(N2CCCC2=O)c1	n	n	131.5	n	n	n
O=C(c1ccc(-c2cccc([N+](=O)[O-])c2)o1)N1CCN(c2ccc([N+](=O)[O-])cc2)CC1	n	n	71	n	n	n
CCOC(=O)C1CCCN(C(=O)c2cc(-c3ccc(F)cc3)nc3ccccc23)C1 (stereo not drawn)	n	n	70	n	n	n
CCOC(=O)c1sc2nc(N3CCOCC3)c3c(c2c1N)CCC3	n	n	74	n	n	n
COc1ccc(NC(=O)COC(=O)c2c(C)noc2C)cc1Cl	x	x	x	n	x	n
COc1cccc(/C=C/C2=CC(C)(C)NC(=S)N2)c1	n	n	78	n	n	n
CCCCn1nc(C(=O)Nc2ccc(-n3cnnn3)cc2)c2ccccc2c1=O	n	n	n	n	n	n
O=C(N/N=C/c1ccc(Cl)cc1Cl)c1cccc(N2CCCC2=O)c1	n	n	84.8	n	n	n
Cc1cc(C)c[n+](-c2[nH]c(=O)sc2/C=N/N=C(\N)[S-])c1	n	n	n	n	n	n
c1ccc(-c2nc(SCc3nc4ccccc4[nH]3)c3oc4ccccc4c3n2)cc1	n	n	n	n	n	n
